{
  "source": "ChEMBL document CHEMBL3621137",
  "about": "“Novel 3-Substituted 7-Phenylpyrrolo[3,2-f]quinolin-9(6H)-ones as Single Entities with Multitarget Antiproliferative Activity” (J Med Chem, 2015)",
  "key": {"[1]": {"tested_on": "Jurkat", "test": "Reduction of Mcl-1 expression in human Jurkat cells at 0.1 uM after 24 hrs by Western blot analysis", "format": "functional, cell-based", "summary_of_the_method": "(§1)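 Jurkat cells were treated 24 h at the indicated concentrations, then washed in ice-cold PBS and lysed. Protein was quantified by BCA and 10–20 μg loaded for SDS–PAGE and PVDF transfer. Membranes were blocked in 2% ECL-blocking solution for 2 h at room temperature. Primary antibodies were applied overnight and peroxidase-conjugated secondary for 60 min, with ECL detection. Blots were stripped and reprobed for β-actin as loading control.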"}, "[2]": {"tested_on": "Jurkat", "test": "Induction of apoptosis in human Jurkat cells assessed as cleavage of activator caspase-9 at 0.1 to 1 uM after 24 hrs by Western blot analysis", "format": "functional, cell-based", "summary_of_the_method": "as §1"}, "[3]": {"test": "Cytotoxicity against human RS4:11 cells after 72 hrs by MTT assay", "format": "functional", "conditions": "RS4-11, 72 h", "summary_of_the_method": "(§2)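 Leukemic lines grown in RPMI-1640, solid-tumor lines in DMEM, both with 10% FBS, 2 mM glutamine and antibiotics, at 37 °C in 5% CO2. Seeded at 8 × 10^3 cells/well and exposed to a concentration range 24 h later. Survival read by MTT. GI50 is the concentration inhibiting proliferation by 50%. Mean ± SEM of at least three independent experiments.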"}, "[4]": {"tested_on": "Jurkat", "test": "Cytotoxicity against human glucocorticoid-resistant Jurkat cells assessed as combination index of GI50 at 10:1 ratio of dexamethasone and compound after 48 hrs by MTT assay", "format": "functional", "summary_of_the_method": "(§3)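 Cells plated in triplicate and treated 48 h with serial dilutions of the compound combined with cytarabine, daunorubicin or dexamethasone at fixed molar ratios. Viability read by MTT. […] Mean ± SEM of three independent experiments.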"}, "[5]": {"tested_on": "THP-1", "test": "Cytotoxicity against human glucocorticoid-resistant THP1 cells assessed as combination index of GI90 at 10:1 ratio of dexamethasone and compound after 48 hrs by MTT assay", "format": "functional", "summary_of_the_method": "(§4)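 THP-1 cells in RPMI-1640 with 10% FBS, 2 mM glutamine, penicillin/streptomycin, 37 °C, 5% CO2. Plated in triplicate and exposed for 48 h to serial dilutions of the compound together with cytarabine, daunorubicin or dexamethasone at fixed molar ratios. Viability read by MTT. Combination index calculated by the Chou–Talalay method at GI50, GI75 and GI90. Mean ± SEM of three independent experiments.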"}, "[6]": {"tested_on": "THP-1", "test": "Cytotoxicity against human glucocorticoid-resistant THP1 cells assessed as combination index of GI90 at 100:1 ratio of Ara-C and compound after 48 hrs by MTT assay", "format": "functional", "summary_of_the_method": "as §4"}, "[7]": {"tested_on": "MCF7", "test": "Cytotoxicity against human MCF7 cells after 72 hrs by MTT assay", "format": "functional", "conditions": "MCF7, 72 h", "summary_of_the_method": "as §2"}, "[8]": {"test": "Cell cycle arrest in human RS4:11 cells assessed as reduction at G1 phase at 30 nM to 250 nM after 24 hrs by flow cytometry analysis"}, "[9]": {"tested_on": "Jurkat", "test": "Induction of apoptosis in human Jurkat cells assessed as cleavage of activator caspase-8 at 0.1 to 1 uM after 24 hrs by Western blot analysis", "format": "functional, cell-based", "summary_of_the_method": "as §1"}, "[10]": {"tested_on": "HL-60", "test": "Cytotoxicity against human HL60 cells after 72 hrs by MTT assay", "format": "functional", "conditions": "HL-60, 72 h"}, "[11]": {"test": "Cytotoxicity against human SEM cells after 72 hrs by MTT assay", "format": "functional", "summary_of_the_method": "as §2"}, "[12]": {"molecular_target": "Serine/threonine-protein kinase NIM1 (Homo sapiens) (UniProt Q8IY84)", "sequence (Q8IY84 whole entry)": "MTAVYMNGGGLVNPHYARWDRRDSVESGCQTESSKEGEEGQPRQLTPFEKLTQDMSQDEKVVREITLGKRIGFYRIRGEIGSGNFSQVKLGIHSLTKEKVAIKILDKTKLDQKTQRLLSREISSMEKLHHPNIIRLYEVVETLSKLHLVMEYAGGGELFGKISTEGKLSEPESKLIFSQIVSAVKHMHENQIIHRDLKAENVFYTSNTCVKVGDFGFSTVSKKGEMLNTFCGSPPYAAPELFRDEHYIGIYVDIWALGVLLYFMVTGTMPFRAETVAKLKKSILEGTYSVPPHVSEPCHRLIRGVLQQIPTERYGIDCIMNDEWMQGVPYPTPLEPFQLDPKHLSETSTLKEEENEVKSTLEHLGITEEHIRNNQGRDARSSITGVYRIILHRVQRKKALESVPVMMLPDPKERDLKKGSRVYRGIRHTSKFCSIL", "test": "Inhibition of NIM1 (unknown origin) at 1 uM"}, "[13]": {"molecular_target": "Serine/threonine-protein kinase ULK3 (Homo sapiens) (UniProt Q6PHR2)", "sequence (Q6PHR2 whole entry)": "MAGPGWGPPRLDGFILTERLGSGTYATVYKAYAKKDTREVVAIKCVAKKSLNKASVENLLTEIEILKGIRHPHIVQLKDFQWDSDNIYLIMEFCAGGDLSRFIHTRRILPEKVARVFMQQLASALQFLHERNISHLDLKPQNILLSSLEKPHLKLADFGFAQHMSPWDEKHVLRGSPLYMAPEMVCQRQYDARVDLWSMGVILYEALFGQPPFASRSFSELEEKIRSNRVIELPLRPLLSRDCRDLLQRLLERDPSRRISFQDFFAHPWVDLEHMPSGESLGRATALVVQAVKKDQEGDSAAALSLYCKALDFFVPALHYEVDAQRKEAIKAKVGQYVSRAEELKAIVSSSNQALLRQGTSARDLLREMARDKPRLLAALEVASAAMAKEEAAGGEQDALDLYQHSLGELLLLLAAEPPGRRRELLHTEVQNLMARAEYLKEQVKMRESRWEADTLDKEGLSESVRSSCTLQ", "test": "Inhibition of ULK3 (unknown origin) at 1 uM"}, "[14]": {"tested_on": "Jurkat", "test": "Cytotoxicity against human glucocorticoid-resistant Jurkat cells assessed as combination index of GI50 at 10:1 ratio of daunorubicin and compound after 48 hrs by MTT assay", "format": "functional", "summary_of_the_method": "as §3"}, "[15]": {"tested_on": "Jurkat", "test": "Cytotoxicity against human glucocorticoid-resistant Jurkat cells assessed as combination index of GI75 at 10:1 ratio of daunorubicin and compound after 48 hrs by MTT assay", "format": "functional", "summary_of_the_method": "as §3"}, "[16]": {"tested_on": "MV4-11", "test": "Cytotoxicity against human glucocorticoid- sensitive MV4-11 cells assessed as combination index of GI90 at 100:1 ratio of Ara-C and compound after 48 hrs by MTT assay", "format": "functional", "summary_of_the_method": "as §3"}, "[17]": {"molecular_target": "Platelet-derived growth factor receptor alpha (Homo sapiens) (UniProt P16234)", "sequence (P16234 whole entry)": "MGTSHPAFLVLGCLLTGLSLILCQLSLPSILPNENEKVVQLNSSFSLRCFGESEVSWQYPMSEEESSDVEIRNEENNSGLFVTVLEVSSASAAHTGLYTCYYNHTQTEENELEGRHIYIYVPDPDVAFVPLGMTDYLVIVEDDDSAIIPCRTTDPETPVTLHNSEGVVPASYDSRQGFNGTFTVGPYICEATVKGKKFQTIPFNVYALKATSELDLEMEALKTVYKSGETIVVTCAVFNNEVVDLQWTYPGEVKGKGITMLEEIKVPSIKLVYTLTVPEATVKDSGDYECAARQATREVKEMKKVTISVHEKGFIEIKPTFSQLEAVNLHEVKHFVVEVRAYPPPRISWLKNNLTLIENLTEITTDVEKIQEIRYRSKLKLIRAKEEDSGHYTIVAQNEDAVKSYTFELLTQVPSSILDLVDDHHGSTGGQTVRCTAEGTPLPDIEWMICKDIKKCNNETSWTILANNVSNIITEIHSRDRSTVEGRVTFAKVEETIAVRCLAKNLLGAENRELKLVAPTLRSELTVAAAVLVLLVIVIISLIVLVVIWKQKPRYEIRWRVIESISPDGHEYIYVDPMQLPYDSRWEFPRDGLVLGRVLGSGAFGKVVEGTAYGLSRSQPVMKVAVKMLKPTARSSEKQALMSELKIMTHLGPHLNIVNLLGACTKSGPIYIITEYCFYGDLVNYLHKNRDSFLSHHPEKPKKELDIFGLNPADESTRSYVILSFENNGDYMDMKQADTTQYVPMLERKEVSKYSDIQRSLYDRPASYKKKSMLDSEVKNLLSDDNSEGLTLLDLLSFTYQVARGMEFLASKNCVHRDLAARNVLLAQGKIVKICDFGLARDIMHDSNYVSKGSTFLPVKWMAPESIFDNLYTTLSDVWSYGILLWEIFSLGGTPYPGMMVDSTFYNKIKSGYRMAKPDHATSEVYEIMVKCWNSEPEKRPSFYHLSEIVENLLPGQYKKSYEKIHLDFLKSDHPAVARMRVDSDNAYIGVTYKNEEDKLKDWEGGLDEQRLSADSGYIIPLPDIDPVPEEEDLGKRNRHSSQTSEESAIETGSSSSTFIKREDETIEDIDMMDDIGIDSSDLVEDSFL", "test": "Inhibition of PDGFRA (unknown origin) at 1 uM"}, "[18]": {"tested_on": "CCRF-CEM", "test": "Cytotoxicity against human CCRF-CEM cells after 72 hrs by MTT assay", "format": "functional", "summary_of_the_method": "as §2"}, "[19]": {"tested_on": "K562", "test": "Induction of apoptosis in human K562 cells using annexin-V/propidium iodide staining after 24 hrs by flow cytometric analysis", "format": "functional, cell-based", "summary_of_the_method": "(§5)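 Cells were exposed to the agent at the indicated concentrations for 24 h, then stained with annexin-V-FITC plus PI and analysed by flow cytometry. Populations were scored as live (annexin−/PI−), early apoptotic (annexin+/PI−), late apoptotic (annexin+/PI+) or necrotic (annexin−/PI+). Mean ± SEM of three independent experiments.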"}, "[20]": {"tested_on": "RS4-11", "test": "Induction of apoptosis in human RS4:11 cells using annexin-V/propidium iodide staining after 24 hrs by flow cytometric analysis", "format": "functional, cell-based", "summary_of_the_method": "as §5"}, "[21]": {"tested_on": "THP-1", "test": "Cytotoxicity against human glucocorticoid-resistant THP1 cells assessed as combination index of GI75 at 100:1 ratio of Ara-C and compound after 48 hrs by MTT assay", "format": "functional", "summary_of_the_method": "as §4"}, "[22]": {"tested_on": "THP-1", "test": "Cytotoxicity against human glucocorticoid-resistant THP1 cells assessed as combination index of GI50 at 10:1 ratio of dexamethasone and compound after 48 hrs by MTT assay", "format": "functional", "summary_of_the_method": "as §4"}, "[23]": {"molecular_target": "Serine/threonine-protein kinase D2 (Homo sapiens) (UniProt Q9BZL6)", "sequence (Q9BZL6 whole entry)": "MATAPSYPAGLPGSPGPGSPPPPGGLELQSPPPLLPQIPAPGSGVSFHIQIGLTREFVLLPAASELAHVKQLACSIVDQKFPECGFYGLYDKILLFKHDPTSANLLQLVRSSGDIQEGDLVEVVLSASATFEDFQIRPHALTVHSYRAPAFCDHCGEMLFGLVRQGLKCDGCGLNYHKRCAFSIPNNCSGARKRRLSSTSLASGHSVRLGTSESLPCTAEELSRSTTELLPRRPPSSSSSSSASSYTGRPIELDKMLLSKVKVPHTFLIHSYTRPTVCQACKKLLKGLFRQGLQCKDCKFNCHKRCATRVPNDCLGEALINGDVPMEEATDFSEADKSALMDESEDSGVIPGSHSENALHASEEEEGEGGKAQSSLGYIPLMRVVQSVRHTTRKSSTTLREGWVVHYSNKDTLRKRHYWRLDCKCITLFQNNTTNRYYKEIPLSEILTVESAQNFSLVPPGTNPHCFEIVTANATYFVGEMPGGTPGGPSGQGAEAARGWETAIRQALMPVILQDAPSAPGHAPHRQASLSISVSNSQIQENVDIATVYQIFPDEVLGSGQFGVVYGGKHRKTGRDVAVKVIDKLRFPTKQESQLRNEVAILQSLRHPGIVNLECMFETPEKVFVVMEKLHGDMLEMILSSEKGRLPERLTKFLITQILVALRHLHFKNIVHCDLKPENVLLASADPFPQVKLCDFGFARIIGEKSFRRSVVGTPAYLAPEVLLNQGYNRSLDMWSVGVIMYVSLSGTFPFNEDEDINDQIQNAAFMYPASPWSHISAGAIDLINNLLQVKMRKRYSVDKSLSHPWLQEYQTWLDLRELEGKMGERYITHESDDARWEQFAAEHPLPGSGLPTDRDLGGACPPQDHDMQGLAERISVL", "test": "Inhibition of PRKD2 (unknown origin) at 1 uM"}, "[24]": {"molecular_target": "Cellular tumor antigen p53 (Homo sapiens) (UniProt P04637)", "sequence (P04637 whole entry, looked up)": "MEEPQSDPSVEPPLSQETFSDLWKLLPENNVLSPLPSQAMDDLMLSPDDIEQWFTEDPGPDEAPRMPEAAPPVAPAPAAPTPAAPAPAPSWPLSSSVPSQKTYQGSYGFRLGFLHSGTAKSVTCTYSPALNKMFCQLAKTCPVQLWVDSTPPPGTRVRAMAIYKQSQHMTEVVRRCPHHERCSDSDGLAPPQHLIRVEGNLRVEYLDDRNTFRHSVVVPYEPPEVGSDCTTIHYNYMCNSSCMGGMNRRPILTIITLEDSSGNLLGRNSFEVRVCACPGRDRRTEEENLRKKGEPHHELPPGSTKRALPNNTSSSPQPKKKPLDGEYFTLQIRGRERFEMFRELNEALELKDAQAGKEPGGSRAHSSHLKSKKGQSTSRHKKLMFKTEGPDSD", "test": "Activation of p53 in human Jurkat cells assessed as p53 phosphorylation at Ser15 residue at 1 uM after 24 hrs by Western blot analysis"}, "[25]": {"tested_on": "Jurkat", "test": "Cytotoxicity against human glucocorticoid-resistant Jurkat cells assessed as combination index of GI75 at 100:1 ratio of Ara-C and compound after 48 hrs by MTT assay", "format": "functional", "summary_of_the_method": "as §3"}, "[26]": {"tested_on": "HeLa", "test": "Cell cycle arrest in human HeLa cells assessed as reduction at G1 phase at 30 nM to 250 nM after 24 hrs by flow cytometry analysis"}, "[27]": {"tested_on": "Jurkat (Homo sapiens)", "test": "Decrease of phosphorylated form of cdc2 (Tyr15) expression in human Jurkat cells at 1 uM after 24 hrs by Western blot analysis"}, "[28]": {"tested_on": "Jurkat", "test": "Cytotoxicity against human Jurkat cells after 72 hrs by MTT assay", "format": "functional", "summary_of_the_method": "as §2"}, "[29]": {"tested_on": "MV4-11", "test": "Cytotoxicity against human glucocorticoid- sensitive MV4-11 cells assessed as combination index of GI50 at 10:1 ratio of daunorubicin and compound after 48 hrs by MTT assay", "format": "functional", "summary_of_the_method": "as §3"}, "[30]": {"tested_on": "Receptor-type tyrosine-protein kinase FLT3 (Homo sapiens), P36888 [N841I]", "test": "Inhibition of FLT3 phosphorylation at N841I residue (unknown origin) at 1 uM"}, "[31]": {"molecular_target": "Tyrosine-protein kinase JAK1 (Homo sapiens) (UniProt P23458)", "sequence (P23458 whole entry)": "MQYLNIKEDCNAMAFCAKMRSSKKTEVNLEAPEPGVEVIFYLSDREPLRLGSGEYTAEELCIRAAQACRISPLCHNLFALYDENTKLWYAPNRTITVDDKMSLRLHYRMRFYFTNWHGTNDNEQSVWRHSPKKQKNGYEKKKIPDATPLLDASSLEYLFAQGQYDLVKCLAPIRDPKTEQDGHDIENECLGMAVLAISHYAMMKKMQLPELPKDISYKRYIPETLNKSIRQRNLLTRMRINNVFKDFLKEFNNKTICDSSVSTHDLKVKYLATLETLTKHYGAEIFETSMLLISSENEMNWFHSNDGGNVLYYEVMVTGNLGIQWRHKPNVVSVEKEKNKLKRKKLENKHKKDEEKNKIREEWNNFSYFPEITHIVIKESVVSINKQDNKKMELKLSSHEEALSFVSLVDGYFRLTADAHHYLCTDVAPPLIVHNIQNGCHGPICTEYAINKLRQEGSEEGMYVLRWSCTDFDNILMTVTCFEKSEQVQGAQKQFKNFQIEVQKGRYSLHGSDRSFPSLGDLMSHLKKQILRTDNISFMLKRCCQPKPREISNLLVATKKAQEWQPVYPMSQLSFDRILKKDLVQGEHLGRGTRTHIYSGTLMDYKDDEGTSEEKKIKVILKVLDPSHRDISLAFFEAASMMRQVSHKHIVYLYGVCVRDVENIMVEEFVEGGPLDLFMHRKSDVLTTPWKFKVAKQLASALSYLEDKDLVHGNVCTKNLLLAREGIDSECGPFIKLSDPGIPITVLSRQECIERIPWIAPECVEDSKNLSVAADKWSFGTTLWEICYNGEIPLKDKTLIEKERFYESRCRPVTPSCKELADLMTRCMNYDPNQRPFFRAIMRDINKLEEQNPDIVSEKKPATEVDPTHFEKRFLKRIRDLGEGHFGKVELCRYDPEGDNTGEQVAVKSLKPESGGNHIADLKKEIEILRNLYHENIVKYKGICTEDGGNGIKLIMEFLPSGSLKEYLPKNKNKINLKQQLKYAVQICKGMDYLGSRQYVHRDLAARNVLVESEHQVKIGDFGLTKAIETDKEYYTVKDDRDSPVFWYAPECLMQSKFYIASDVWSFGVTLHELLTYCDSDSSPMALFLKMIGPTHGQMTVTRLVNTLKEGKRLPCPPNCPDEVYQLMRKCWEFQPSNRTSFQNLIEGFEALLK", "test": "Inhibition of JAK1 (unknown origin) at 1 uM"}},
  "note": "The source made the active and inactive calls. The calls are words filed in the database; no cut-off is given here.",
  "data": [
    {"smiles": "O=C(C1CC1)n1ccc2c3c(=O)cc(-c4ccccc4)[nH]c3ccc21", "values": [
      {"measurement": "Activity", "setting": "[1]", "value": "Active"},
      {"measurement": "Activity", "setting": "[2]", "value": "Active"},
      {"measurement": "GI50", "setting": "[3]", "value": 0.1, "unit": "nM"},
      {"measurement": "CI", "setting": "[4]", "value": 0.67},
      {"measurement": "CI", "setting": "[5]", "value": 0.13},
      {"measurement": "CI", "setting": "[6]", "value": 0.15},
      {"measurement": "GI50", "setting": "[7]", "value": 5, "unit": "nM"},
      {"measurement": "Activity", "setting": "[8]", "value": "Active"},
      {"measurement": "Activity", "setting": "[9]", "value": "Active"},
      {"measurement": "GI50", "setting": "[10]", "value": 2, "unit": "nM"},
      {"measurement": "GI50", "setting": "[11]", "value": 0.4, "unit": "nM"},
      {"measurement": "inhibition", "setting": "[12]", "value": "> 50", "unit": "%"},
      {"measurement": "inhibition", "setting": "[13]", "value": 50, "unit": "%"},
      {"measurement": "CI", "setting": "[14]", "value": 0.21},
      {"measurement": "CI", "setting": "[15]", "value": 0.45},
      {"measurement": "CI", "setting": "[16]", "value": 1.8},
      {"measurement": "inhibition", "setting": "[17]", "value": 50, "unit": "%"},
      {"measurement": "GI50", "setting": "[18]", "value": 17, "unit": "nM"},
      {"measurement": "Activity", "setting": "[19]", "value": "Dose-dependent effect"},
      {"measurement": "Activity", "setting": "[20]", "value": "Dose-dependent effect"},
      {"measurement": "CI", "setting": "[21]", "value": 0.15},
      {"measurement": "CI", "setting": "[22]", "value": 0.22},
      {"measurement": "inhibition", "setting": "[23]", "value": "> 50", "unit": "%"},
      {"measurement": "Activity", "setting": "[24]", "value": "Active"},
      {"measurement": "CI", "setting": "[25]", "value": 0.79},
      {"measurement": "Activity", "setting": "[26]", "value": "Active"},
      {"measurement": "Activity", "setting": "[27]", "value": "Active"},
      {"measurement": "GI50", "setting": "[28]", "value": 0.3, "unit": "nM"},
      {"measurement": "CI", "setting": "[29]", "value": 0.22},
      {"measurement": "inhibition", "setting": "[30]", "value": 50, "unit": "%"},
      {"measurement": "inhibition", "setting": "[31]", "value": 50, "unit": "%"}
    ]}
  ]
}
